ChEMBL document CHEMBL3779892, “Increasing the binding affinity of VEGFR-2 inhibitors by extending their hydrophobic interaction with the active site: Design, synthesis and biological evaluation of 1-substituted-4-(4-methoxybenzyl)phthalazine derivatives” (Eur J Med Chem, 2016)

Legend:
Format in all cases: functional
[1] = Growth inhibition of human HCT15 cells at 10 uM after 48 hrs by sulforhodamine B assay; details: HCT-15, 48 h, read-out: GI
Method in brief: (§1)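 Run at NCI on the 60-line panel. Cells grown in RPMI 1640 with 5% FBS and 2 mM L-glutamine, plated at 5000–40,000 cells/well by doubling time, and held 24 h at 37 °C before dosing. Drug (DMSO stock) given at a single final 10 µM in triplicate wells for 48 h. Adherent cells fixed with cold TCA (10% final), suspension cells with 16% TCA. SRB stain read at 515 nm. Percent growth from Tz, C and Ti.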

[2] = system: NCI-H23; experiment: Growth inhibition of human NCI-H23 cells at 10 uM after 48 hrs by sulforhodamine B assay; details: NCI-H23, 48 h, read-out: GI; method in brief: as §1
[3] = Growth inhibition of human SKOV3 cells at 10 uM after 48 hrs by sulforhodamine B assay; details: SK-OV-3, 48 h, read-out: GI; method in brief: as §1
[4] = Growth inhibition of human RXF393 cells at 10 uM after 48 hrs by sulforhodamine B assay; details: RXF 393, 48 h, read-out: GI; method in brief: as §1
[5] = system: KM12; experiment: Growth inhibition of human KM12 cells at 10 uM after 48 hrs by sulforhodamine B assay; details: KM12, 48 h, read-out: GI; method in brief: as §1
[6] = system: CCRF-CEM; experiment: Growth inhibition of human CCRF-CEM cells at 10 uM after 48 hrs by sulforhodamine B assay; details: read-out: GI; method in brief: as §1
[7] = Growth inhibition of human RPMI8226 cells at 10 uM after 48 hrs by sulforhodamine B assay; details: RPMI-8226, 48 h, read-out: GI; method in brief: as §1
[8] = system: NCI-H460; experiment: Growth inhibition of human NCI-H460 cells at 10 uM after 48 hrs by sulforhodamine B assay; details: NCI-H460, 48 h, read-out: GI; method in brief: as §1
[9] = system: NCI-H522; experiment: Growth inhibition of human NCI-H522 cells at 10 uM after 48 hrs by sulforhodamine B assay; details: NCI-H522, 48 h, read-out: GI; method in brief: as §1
[10] = system: A498; experiment: Growth inhibition of human A498 cells at 10 uM after 48 hrs by sulforhodamine B assay; details: A498, 48 h, read-out: GI; method in brief: as §1
[11] = Growth inhibition of human HCT116 cells at 10 uM after 48 hrs by sulforhodamine B assay; details: HCT-116, 48 h, read-out: GI; method in brief: as §1
[12] = system: MDA-MB-231; experiment: Growth inhibition of human MDA-MB-231 cells at 10 uM after 48 hrs by sulforhodamine B assay; details: MDA-MB-231, 48 h, read-out: GI; method in brief: as §1
[13] = Growth inhibition of human Caki1 cells at 10 uM after 48 hrs by sulforhodamine B assay; details: CAKI-1, 48 h, read-out: GI; method in brief: as §1
[14] = system: NCI-H226; experiment: Growth inhibition of human NCI-H226 cells at 10 uM after 48 hrs by sulforhodamine B assay; details: NCI-H226, 48 h, read-out: GI; method in brief: as §1
[15] = Growth inhibition of human BT549 cells at 10 uM after 48 hrs by sulforhodamine B assay; details: BT-549, 48 h, read-out: GI; method in brief: as §1
[16] = Growth inhibition of human IGROV1 cells at 10 uM after 48 hrs by sulforhodamine B assay; details: IGROV-1, 48 h, read-out: GI; method in brief: as §1
[17] = Growth inhibition of human OVCAR4 cells at 10 uM after 48 hrs by sulforhodamine B assay; details: OVCAR-4, 48 h, read-out: GI; method in brief: as §1
[18] = Growth inhibition of human SF268 cells at 10 uM after 48 hrs by sulforhodamine B assay; details: SF-268, 48 h, read-out: GI; method in brief: as §1
[19] = Growth inhibition of human PC3 cells at 10 uM after 48 hrs by sulforhodamine B assay; details: PC-3, 48 h, read-out: GI; method in brief: as §1
[20] = system: Malme-3M; experiment: Growth inhibition of human MALME-3M cells at 10 uM after 48 hrs by sulforhodamine B assay; details: read-out: GI; method in brief: as §1
[21] = Growth inhibition of human Hs 578T cells at 10 uM after 48 hrs by sulforhodamine B assay; details: read-out: GI; method in brief: as §1
[22] = Growth inhibition of human OVCAR5 cells at 10 uM after 48 hrs by sulforhodamine B assay; details: OVCAR-5, 48 h, read-out: GI; method in brief: as §1
[23] = system: 786-0; experiment: Growth inhibition of human 786-0 cells at 10 uM after 48 hrs by sulforhodamine B assay; details: 786-0, 48 h, read-out: GI; method in brief: as §1

Row | Structure (SMILES) | inhibition of growth at 10 µM [1] [%] | inhibition of growth at 10 µM [2] [%] | inhibition of growth at 10 µM [3] [%] | inhibition of growth at 10 µM [4] [%] | inhibition of growth at 10 µM [5] [%] | inhibition of growth at 10 µM [6] [%] | inhibition of growth at 10 µM [7] [%] | inhibition of growth at 10 µM [8] [%] | inhibition of growth at 10 µM [9] [%] | inhibition of growth at 10 µM [10] [%] | inhibition of growth at 10 µM [11] [%] | inhibition of growth at 10 µM [12] [%] | inhibition of growth at 10 µM [13] [%] | inhibition of growth at 10 µM [14] [%] | inhibition of growth at 10 µM [15] [%] | inhibition of growth at 10 µM [16] [%] | inhibition of growth at 10 µM [17] [%] | inhibition of growth at 10 µM [18] [%] | inhibition of growth at 10 µM [19] [%] | inhibition of growth at 10 µM [20] [%] | other results
1 | COc1ccc(Cc2nnc(Nc3ccc(NC(=O)Nc4cccc(Cl)c4)cc3)c3ccccc23)cc1 | < 30 | < 30 | < 30 | 40 | < 30 | 41 | 31 | < 30 | 57 | < 30 | 37 | < 30 | < 30 | < 30 | < 30 | < 30 | < 30 | < 30 | 32 | < 30 | inhibition of growth at 10 µM [21]: < 30%; inhibition of growth at 10 µM [22]: < 30%; inhibition of growth at 10 µM [23]: 35%
2 | COc1ccc(Cc2nnc(Nc3ccc(NC(=O)Nc4ccccc4)cc3)c3ccccc23)cc1 | < 30 | < 30 | < 30 | 49 | < 30 | 34 | 46 | < 30 | 48 | < 30 | 35 | 31 | < 30 | < 30 | < 30 | < 30 | < 30 | < 30 | 30 | < 30 | inhibition of growth at 10 µM [21]: 33%; inhibition of growth at 10 µM [22]: < 30%; inhibition of growth at 10 µM [23]: 36%
3 | COc1ccc(Cc2nnc(Nc3ccc(NC(=O)Nc4cccc(C(F)(F)F)c4)cc3)c3ccccc23)cc1 | < 30 | < 30 | < 30 | 50 | 36 | 35 | 42 | < 30 | 56 | < 30 | 42 | < 30 | < 30 | < 30 | < 30 | < 30 | < 30 | < 30 | 36 | < 30 | inhibition of growth at 10 µM [21]: 34%; inhibition of growth at 10 µM [22]: < 30%; inhibition of growth at 10 µM [23]: 41%
4 | COc1ccc(Cc2nnc(Nc3ccc(NC(=O)Nc4cccc(OC)c4)cc3)c3ccccc23)cc1 | < 30 | < 30 | < 30 | 50 | < 30 | < 30 | 43 | < 30 | < 30 | < 30 | < 30 | < 30 | < 30 | < 30 | < 30 | < 30 | < 30 | < 30 | < 30 | < 30 | inhibition of growth at 10 µM [21]: 50%; inhibition of growth at 10 µM [22]: < 30%; inhibition of growth at 10 µM [23]: 42%
